The record followed here is ChEMBL document CHEMBL4725239, “Design, synthesis and SAR study of bridged tricyclic pyrimidinone carboxamides as HIV-1 integrase inhibitors” (Bioorg Med Chem, 2020).

The subject of data set [1] is Human immunodeficiency virus 1. The data set can be described thus: Antiviral activity against wild type HIV1 in presence of 10% FBS. Type of data set: functional, organism-based.
The subject of data set [2] is Human immunodeficiency virus 1. The data set can be described thus: Antiviral activity against HIV1 harboring G140S/Q148H double mutant in presence of 10% FBS. It counts as functional, organism-based. In outline: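 HIV-1 carrying G140S/Q148H double-mutant integrase; antiviral EC50 determined with 10% FBS in the medium.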
The nature of data set [3]: Clearance in Beagle dog at 1 mg/kg, iv. Type of data set: ADME, organism-based, Canis lupus familiaris. The following applies: in vivo.
Data set [4] can be described thus: Cmax in Sprague-Dawley rat at 1 mg/kg, iv measured up to 4 hrs. Type of data set: ADME, organism-based. The following applies: in vivo. On the set-up: route intravenous, dose 1 mg/kg, time <=4. The gist of the method: (§1)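 Male Sprague-Dawley rats dosed IV with compound as a PEG-400/ethanol (90:10) solution. Plasma exposure was followed for 4 h, and Cmax, t1/2, clearance and Vss were derived from that profile.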

Data set [5] is described as follows: Half life in Sprague-Dawley rat at 1 mg/kg, iv measured up to 4 hrs. The following applies: in vivo. Type of data set: ADME, organism-based. In outline: as §1
Data set [6] in a line: Clearance in Sprague-Dawley rat at 1 mg/kg, iv measured up to 4 hrs. Type of data set: ADME, organism-based. The following applies: in vivo. In outline:
as §1

A short description of data set [7]: Volume of distribution at steady state in Sprague-Dawley rat at 1 mg/kg, iv measured up to 4 hrs. The following applies: in vivo, read-out: Vdss. Type of data set: ADME, organism-based. In outline: as §1
Data set [8] in a line: Volume of distribution at steady state in cynomolgus monkey at 1 mg/kg, iv. The following applies: in vivo, read-out: Vdss. It counts as ADME, organism-based, Macaca fascicularis. In outline: (§2)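 Cynomolgus monkeys dosed IV or PO with compound formulated as a PEG-400/ethanol (90:10) solution. Oral bioavailability was taken from the PO versus IV exposure.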
A short description of data set [9]: Half life in cynomolgus monkey at 1 mg/kg, iv. Type of data set: ADME, organism-based, Macaca fascicularis. The following applies: in vivo. In outline:
as §2

Data set [10] in a line: Oral bioavailability in Beagle dog at 5 mg/kg. The following applies: in vivo. It counts as ADME, organism-based, Canis lupus familiaris.
The nature of data set [11]: Volume of distribution at steady state in Beagle dog at 1 mg/kg, iv. Type of data set: ADME, organism-based, Canis lupus familiaris. The following applies: in vivo, read-out: Vdss.
A short description of data set [12]: Half life in Beagle dog at 1 mg/kg, iv. It counts as ADME, organism-based, Canis lupus familiaris. The following applies: in vivo.
Data set [13] in a line: Clearance in cynomolgus monkey at 1 mg/kg, iv. It counts as ADME, organism-based, Macaca fascicularis. The following applies: in vivo. In outline:
as §2

Data set [14] is described as follows: AUC in Sprague-Dawley rat at 5 mg/kg, po. The following applies: in vivo. Type of data set: ADME, organism-based. The arrangement: dose 5 mg/kg.
Data set [15] is described as follows: Oral bioavailability in Sprague-Dawley rat at 5 mg/kg. The following applies: in vivo. It counts as ADME, organism-based.
Data set [16] in a line: AUC in Beagle dog at 5 mg/kg, po. Type of data set: ADME, organism-based, Canis lupus familiaris. On the set-up: dose 5 mg/kg. The following applies: in vivo.
A short description of data set [17]: AUC in cynomolgus monkey at 5 mg/kg, po. It counts as ADME, organism-based, Macaca fascicularis. On the set-up: dose 5 mg/kg. The following applies: in vivo. In outline:
as §2

Data set [18] is described as follows: Oral bioavailability in cynomolgus monkey at 5 mg/kg. It counts as ADME, organism-based, Macaca fascicularis. The following applies: in vivo. In outline: as §2
Data set [19] concerns Human immunodeficiency virus 1. The data set can be described thus: Antiviral activity against HIV1 harboring G140S/Q148H double mutant in presence of HSA. Type of data set: functional, organism-based.
Data set [20] in a line: Ratio of EC50 for Antiviral activity against HIV1 harboring G140S/Q148H double mutant in presence of 10% FBS to EC50 for antiviral activity against HIV1 harboring G140S/Q148H double mutant in presence of HSA. Type of data set: functional, Human immunodeficiency virus 1.
The nature of data set [21]: Binding affinity to wild type HIV1 integrase. On the set-up: species or system Human immunodeficiency virus 1.
Data set [22] has as its target Integrase (Human immunodeficiency virus 1, UniProt T1QYY3, G140S/Q148H). The data set can be described thus: Binding affinity to […] HIV1 integrase G140S/Q148H mutant.
Data set [23] can be described thus: Cmax in Sprague-Dawley rat at 0.5 mg/kg, iv measured up to 4 hrs. Type of data set: ADME, organism-based. On the set-up: route intravenous, dose 0.5 mg/kg, time <=4. The following applies: in vivo. In outline:
as §1

Data set [24] can be described thus: Half life in Sprague-Dawley rat at 0.5 mg/kg, iv measured up to 4 hrs. It counts as ADME, organism-based. The following applies: in vivo. In outline: as §1
Data set [25] is described as follows: Clearance in Sprague-Dawley rat at 0.5 mg/kg, iv measured up to 4 hrs. Type of data set: ADME, organism-based. The following applies: in vivo. The gist of the method: as §1
The nature of data set [26]: Volume of distribution at steady state in Sprague-Dawley rat at 0.5 mg/kg, iv measured up to 4 hrs. The following applies: in vivo, read-out: Vdss. It counts as ADME, organism-based. The gist of the method: as §1
Data set [27] relates to Human immunodeficiency virus 1. The data set can be described thus: Antiviral activity against HIV1 harboring Q148R mutant. Type of data set: functional, organism-based.

The structures appear in SMILES notation.

Usually EC50 stands for the concentration needed to bring the measured effect to its halfway point. As to `CN(C)C(=O)C(=O)NC12CCC(CC1)Cn1c2nc(C(=O)NCc2ccc(F)c(Cl)c2)c(O)c1=O`, the EC50 worked out at 0.8 nM in data set [1] and 6 nM in [2].

Take `CN(C)C(=O)C(=O)NC12CCC(CC1)Cn1c2nc(C(=O)NCc2ccc(F)cc2S(C)(=O)=O)c(O)c1=O`: the EC50 in [1] was 11 nM; in data set [2], above 8000 nM.

Consider `CC(C)C(=O)C(=O)NC12CCC(CC1)Cn1c2nc(C(=O)NCc2ccc(F)cc2)c(O)c1=O`, for which the 50% effective concentration (EC50) in data set [1] came out at 2 nM; in [2], 94 nM.

The clearance is a measure of how efficiently the substance is removed, as volume per time. By Cmax is commonly meant the peak of the concentration-time curve. As usually defined, the half-life is how long it takes for the measured level to halve. The AUC is the area under the concentration-time curve, a measure of exposure. By Ki is commonly meant the equilibrium dissociation constant of an inhibitor or competing ligand from its target. `Cc1cc(CNC(=O)c2nc3n(c(=O)c2O)CC2CCC3(NC(=O)C(=O)N(C)C)CC2)ccc1F`: the clearance in data set [3] was 7 mL/min/kg; in data set [6], 12.6 mL/min/kg; in data set [13], 13.5 mL/min/kg. Besides, the concentration giving a half-maximal response (EC50) was determined as 0.7 nM in data set [1], 3 nM in data set [2] and 21 nM in data set [19]. The same compound showed a peak concentration (Cmax) in data set [4] of 5.3 µM. Besides, the half-life in data set [5] is 12.3 h; in [9] it was 1.6 h; in data set [12], 1.6 h. Moreover, the values for the Vd in data set [7], in [8] and in data set [11] were 1.2 L/kg, 0.26 L/kg and 0.3 L/kg, respectively. In addition, the bioavailability in data set [10] came out at 83%; in [15] it was 103%; in data set [18], 23%. For the same compound, the exposure (AUC) in data set [14] was 14.7 µM·h; in data set [16], 20.8 µM·h; in data set [17], 2.89 µM·h. Further, in data set [20], the “Ratio EC50” value is 7. Further, the results for the Ki in data set [21] and in [22] were 2 nM and 8 nM, respectively.

With `CN(C)C(=O)NC12CCC(CC1)Cn1c2nc(C(=O)NCc2ccc(F)cc2)c(O)c1=O`, the concentration for a half-maximal effect (EC50) came to 14 nM in [1] and 361 nM in data set [2].

With `CN(C)C(=O)CNC12CCC(CC1)Cn1c2nc(C(=O)NCc2ccc(F)cc2)c(O)c1=O`, the EC50 was 7 nM in data set [1] and above 8000 nM in data set [2].

Take `Cc1cc(F)ccc1CNC(=O)c1nc2n(c(=O)c1O)CC1CCC2(NC(=O)C(=O)N(C)C)CC1`: the EC50 in [1] was 1.3 nM; in data set [2] it was 558 nM.

Regarding `CCOC(=O)C(=O)NC12CCC(CC1)Cn1c2nc(C(=O)NCc2ccc(F)cc2)c(O)c1=O`, the figures for the EC50 in data set [1] and in [2] were 21 nM and above 8000 nM, respectively.

As for `CN(C)C(=O)C(=O)NC12CCC(CC1)Cn1c2nc(C(=O)NCc2ccc(F)c(F)c2)c(O)c1=O`, the EC50 in data set [1] was found to be 0.7 nM; in data set [2], 17 nM.

Turning to `CN(C)CC(=O)NC12CCC(CC1)Cn1c2nc(C(=O)NCc2ccc(F)cc2)c(O)c1=O`, the half-maximal effective concentration (EC50) in [1] was 20 nM; in data set [2], above 8000 nM.

With `CNC(=O)c1cc(F)ccc1CNC(=O)c1nc2n(c(=O)c1O)CC1CCC2(NC(=O)C(=O)N(C)C)CC1`, the results for the half-maximal effective concentration (EC50) in [1] and in data set [2] were 60 nM and above 8000 nM, respectively.

For `CN(C)C(=O)C(=O)NC12CCC(CC1)Cn1c2nc(C(=O)NCc2ccc(F)cc2)c(O)c1=O`, the EC50 in data set [1] came to 1 nM; in data set [2], 10 nM. The highest level in data set [23] (Cmax) was 1.93 µM. Moreover, the half-life in [24] was 0.45 h. In data set [25], this compound yielded a clearance of 30.5 mL/min/kg. Moreover, the Vd in data set [26] worked out at 0.63 L/kg. Also, the Ki in [21] is 2 nM; in [22], 17 nM.

For `CN(C)C(=O)C(=O)NC12CCC(Cn3c1nc(C(=O)NCc1ccc(F)cc1)c(O)c3=O)C2` (stereo not drawn), the EC50 in data set [1] stood at 2 nM; in [2] it was 39 nM; in data set [27], 26 nM.

On to `CN(C)C(=O)C(=O)NC12CCC(CC1)n1c2nc(C(=O)NCc2ccc(F)cc2)c(O)c1=O`, for which the 50% effective concentration (EC50) in data set [1] is 8 nM; in data set [2], above 8000 nM.

In the case of `CN(C)C(=O)C(=O)NC12CCC(CC1)Cn1c2nc(C(=O)NCc2ccc(F)cc2Cl)c(O)c1=O`, the EC50 worked out at 1.3 nM in data set [1] and 1320 nM in data set [2].

For the compound `CN(C)C(=O)C(=O)NC12CCC(CC1)Cn1c2nc(C(=O)NCc2ccc(F)cc2C(F)(F)F)c(O)c1=O`, the figures for the 50% effective concentration (EC50) in [1] and in [2] were 8 nM and above 8000 nM, respectively.

As to `CN(C)C(=O)C(=O)NC12CCC(CC1)Cn1c2nc(C(=O)NCc2ccc(F)c(C(F)(F)F)c2)c(O)c1=O`, the concentration for a half-maximal effect (EC50) in data set [1] was 1.4 nM; in data set [2], 32 nM.

In the case of `CN(C)C(=O)C(=O)NC12CCC(CC1)Cn1c2nc(C(=O)NCc2ccc(F)cc2F)c(O)c1=O`, the half-maximal effective concentration (EC50) was determined as 0.7 nM in data set [1] and 37 nM in data set [2].
